The source of these data is PubChem BioAssay.

Active and inactive are the calls of the source.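 The calls were made as follows, unless noted: active = viability at or under a set limit in both replicates, limit being median viability minus 3 SD (cut at about 48% in these data, passing the limit was not always enough); inconclusive = at or under the limit in just one replicate; inactive = at or above the limit in both replicates.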

Test [1] is described as follows: Her2 expression decrease, cell viability multiplex – SKBR3 breast tumor cells, AlphaScreen, ATP viability, primary screen (AID 461;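 active = Her2 level under about 52% in both replicate screens, with viability over 70% of control, limit read from the data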;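 as to Her2 level: lower value means less Her2 protein in the cells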;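 as to viability: percent of carrier control wells set as 100% viability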). Conditions: SKBR3 Her2 protein level, 18-24 h, measured here: SKBR3 viability, ATP luminescence, at 10 µM. A general note: Alpha assays give light when donor and acceptor beads are brought close together.
The target in test [2] is Receptor tyrosine-protein kinase erbB-2 (Homo sapiens) (UniProt P04626). Described as above. Particulars: 18-24 h, at 10 µM, stronger effect = lower value.
Chain of Receptor tyrosine-protein kinase erbB-2 (Homo sapiens) (P04626 whole entry, looked up): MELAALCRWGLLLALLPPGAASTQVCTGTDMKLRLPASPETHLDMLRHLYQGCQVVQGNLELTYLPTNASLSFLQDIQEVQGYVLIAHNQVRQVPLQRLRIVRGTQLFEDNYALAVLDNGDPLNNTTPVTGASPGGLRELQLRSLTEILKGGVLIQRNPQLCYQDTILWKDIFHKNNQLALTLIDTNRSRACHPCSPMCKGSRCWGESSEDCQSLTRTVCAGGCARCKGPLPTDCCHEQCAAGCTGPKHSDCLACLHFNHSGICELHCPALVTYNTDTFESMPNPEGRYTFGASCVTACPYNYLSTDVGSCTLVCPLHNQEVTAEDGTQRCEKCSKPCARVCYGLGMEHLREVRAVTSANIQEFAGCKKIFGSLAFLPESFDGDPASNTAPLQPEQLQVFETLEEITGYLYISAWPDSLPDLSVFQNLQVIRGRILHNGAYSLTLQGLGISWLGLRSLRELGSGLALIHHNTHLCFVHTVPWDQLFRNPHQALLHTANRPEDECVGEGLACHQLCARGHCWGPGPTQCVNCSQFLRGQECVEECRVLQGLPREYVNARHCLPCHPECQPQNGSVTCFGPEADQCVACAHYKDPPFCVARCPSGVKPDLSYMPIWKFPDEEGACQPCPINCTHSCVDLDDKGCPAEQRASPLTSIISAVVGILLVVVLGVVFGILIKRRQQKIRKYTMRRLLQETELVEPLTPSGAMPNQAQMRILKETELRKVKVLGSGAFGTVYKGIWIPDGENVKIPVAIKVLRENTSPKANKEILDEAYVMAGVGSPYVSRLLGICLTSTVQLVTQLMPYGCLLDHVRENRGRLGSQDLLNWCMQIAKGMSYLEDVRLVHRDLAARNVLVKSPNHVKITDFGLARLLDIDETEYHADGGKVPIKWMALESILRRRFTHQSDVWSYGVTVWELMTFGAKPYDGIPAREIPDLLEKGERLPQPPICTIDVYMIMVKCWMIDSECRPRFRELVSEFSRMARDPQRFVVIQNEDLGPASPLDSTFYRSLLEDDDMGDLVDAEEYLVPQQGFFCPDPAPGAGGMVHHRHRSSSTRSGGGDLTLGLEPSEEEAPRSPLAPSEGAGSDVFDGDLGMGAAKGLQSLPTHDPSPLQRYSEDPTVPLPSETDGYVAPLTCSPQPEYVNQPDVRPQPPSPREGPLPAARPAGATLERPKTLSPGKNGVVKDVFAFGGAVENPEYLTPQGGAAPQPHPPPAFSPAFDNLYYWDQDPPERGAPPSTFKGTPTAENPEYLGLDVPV
Test [3] in a line: reduced viability of SK-BR-3 breast cancer cells – cell-based, 24 h, human, pilot screen (AID 572;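 active = viability at or below 10% of carrier control in both of two separate runs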;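 also: compound exposure lasted between 18 and 24 h rather than exactly 24 h; 100% = carrier-treated control wells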). Particulars: SK-BR-3 viability, CellTiter-Glo luminescence, at 10 µM, stronger effect = lower value. For orientation: ATP-based viability assays read luminescence as a measure of living cells.
The nature of test [4]: HUVEC growth inhibition – cell-based, human, primary screen (AID 575;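 active = viability at or below 30% in both replicate assays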;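 also: 100% = median of untreated cell wells with 0.1% DMSO on each plate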). Conditions: HUVEC proliferation, CellTiter-Glo luminescence, 72 h; at 10 µM; stronger effect = lower value. Summed up: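 Test system – primary HUVEC, no more than 12 passages · Dosing – one dose, 10 µM final, 0.1% DMSO · Times – 72 h treatment at 37 °C · Measured by – ATP-based CellTiter-Glo luminescent read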
Test [5] can be described thus: H69AR cell proliferation blockers – human, duplicate replicates, primary screen (AID 580).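 Also: 100% = mean luminescence of untreated wells and 0% = no signal.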 Particulars: H69AR lung tumor cells viability, ATP luminescence, 72 h; at 10 µM; stronger effect = lower value.
Test [6] can be described thus: MRP1 drug-resistance reversers in H69AR cells – cell-based, doxorubicin co-treatment, pilot screen (AID 601;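 active = viability loss from added drug above about 55%, and viability with drug at most 40%, in both replicates, limit read from the data, passing the limit was not always enough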). Conditions: CellTiter-Glo, 72 h, at 10 µM; for differential viability (reversal): stronger effect = higher value.
Test [7] can be described thus: yeast transport mutant growth inhibition pilot in 384-well plates, post-Golgi transport modulator project (AID 636; in the data active = inhibition above about 31%). Conditions: absorbance 615 nm, about 18 h, stronger effect = higher value.
Test [8] can be described thus: growth suppression of yeast trafficking mutant, preliminary HTS, modulators of trafficking downstream of Golgi apparatus project, 1536-format plate, OD 615 nm (AID 637; in the data active = inhibition above about 30%). Conditions: yeast transport mutant growth, absorbance 615 nm, 18 h; stronger effect = higher value.
The mark [9] stands for this setting: H69AR cells + 2 uM doxorubicin, measured here: viability with 2 uM doxorubicin, stronger effect = lower value.
Where [10] appears, read: H69AR cells, compound alone cytotoxicity.

For orientation: viability means a read-out of living cells in per cent, often relative to untreated cells. In general, inhibition refers to the change of the read-out against control, counted positive when it falls. For `COc1ccc(NC(=O)CN(c2ccc(C)cc2)S(C)(=O)=O)c(OC)c1`, the viability is 90% in test [1]; 90% (inactive) in test [3]; 84.8% (inactive) in test [4]; 101% (inactive) in test [5]; 89.4% in test [6] (setting [9]); 101% in test [6] (setting [10]). The Her2 level in test [2] is 118% (inactive). In test [6] (H69AR cells + 2 uM doxorubicin), the differential viability (reversal) is 11.9% (inactive). The inhibition in test [7] is -2.63% (inactive); in test [8] it was -3.5% (inactive).
Take `Cc1ccc2c(c1)NC(=O)C(CC(=O)NC1CCCCC1C)O2` (stereo not given): the viability was 110% in test [1]; 110% (inactive) in test [3]; 103% (inactive) in test [4]; 97.1% (inactive) in test [5]; 101% in test [6] (setting [9]); 97.1% in test [6] (setting [10]). The Her2 level in test [2] is 86.5% (inactive). Moreover, in test [6] (H69AR cells + 2 uM doxorubicin), the differential viability (reversal) is -3.58% (inactive). The inhibition in test [7] is -2.53% (inactive); in test [8], -1.15% (inactive).
In the case of `O=c1[nH]c(=O)n(C2CCCCCC2)c(O)c1C=NCc1ccc(F)cc1`, the viability in test [1] is 90%; in test [3], 90% (inactive); in test [4], 90.1% (inactive); in test [5], 81.5% (inactive); in test [6] (setting [9]), 86.3%; in test [6] (setting [10]) it was 81.5%. In test [2], the Her2 level is 86.5% (inactive). For the same molecule, the differential viability (reversal) in test [6] (H69AR cells + 2 uM doxorubicin) is -4.79% (inactive). The inhibition in test [7] is -6.8% (inactive); in test [8] it was -2.22% (inactive).
In the case of `O=C(NCCc1ccccc1)C1CCN(S(=O)(=O)N2CCC3(CC2)OCCO3)CC1`, the viability was 102% in test [1]; 102% (inactive) in test [3]; 88.5% (inactive) in test [4]; 99.3% (inactive) in test [5]; 88.4% in test [6] (setting [9]); 99.3% in test [6] (setting [10]). Moreover, in test [2], the Her2 level is 88.5% (inactive). For the same molecule, in test [6] (H69AR cells + 2 uM doxorubicin), the differential viability (reversal) was 10.9% (inactive). Moreover, the inhibition was -2.37% (inactive) in test [7] and 0.16% (inactive) in test [8].
Consider `CCOC(=O)c1cc2sc(C)cc2n1C(C)C(=O)OCC` (stereo not given), for which the viability in test [1] was 97.5%; in test [3] it was 97.5% (inactive); in test [4], 95.8% (inactive); in test [5], 86.3% (inactive); in test [6] (setting [9]) it was 92.5%; in test [6] (setting [10]) it was 86.3%. Also, the Her2 level in test [2] was 79% (inactive). Moreover, the differential viability (reversal) in test [6] (H69AR cells + 2 uM doxorubicin) is -6.21% (inactive). The inhibition in test [7] is -3.6% (inactive); in test [8], 1.8% (inactive).
As for `CC(=O)Oc1ccc(-c2ccc(C(=O)O)cc2)cc1`, the viability in test [1] was 87%; in test [3] it was 87% (inactive); in test [4], 94.5% (inactive); in test [5] it was 107% (inactive); in test [6] (setting [9]), 88.8%; in test [6] (setting [10]) it was 107%. Further, the Her2 level in test [2] was 110% (inactive). Moreover, in test [6] (H69AR cells + 2 uM doxorubicin), the differential viability (reversal) is 18.3% (inactive). Besides, the inhibition was -0.64% (inactive) in test [7] and -7.83% (inactive) in test [8].
As to `COC(=O)c1ccccc1NC(=O)CSc1nc2c(c(=O)n(C)c(=O)n2C)n1C`, the viability was 86% in test [1]; 86% (inactive) in test [3]; 101% (inactive) in test [4]; 97% (inactive) in test [5]; 93.5% in test [6] (setting [9]); 97% in test [6] (setting [10]). Further, in test [2], the Her2 level was 124% (inactive). For the same molecule, the differential viability (reversal) in test [6] (H69AR cells + 2 uM doxorubicin) was 3.48% (inactive). In addition, the values for the inhibition in test [7] and in test [8] were 5.26% (inactive) and 26.5% (inactive), respectively.
For the molecule `Cc1ccc(-c2c3c(=O)n(C)c(=O)n(C)c3cn2CCCN2CCOCC2)cc1`, the viability was 144% in test [1]; 144% (inactive) in test [3]; 103% (inactive) in test [4]; 77.8% (inactive) in test [5]; 82% in test [6] (setting [9]); 77.8% in test [6] (setting [10]). In test [2], the Her2 level was 102% (inactive). Also, in test [6] (H69AR cells + 2 uM doxorubicin), the differential viability (reversal) was -4.19% (inactive). In addition, the inhibition in test [7] is -7.5% (inactive); in test [8], -0.95% (inactive).
As for `C=CCOc1nc2c(c(=O)n(C)c(=O)n2C)n1C`, the viability in test [1] is 96.5%; in test [3], 96.5% (inactive); in test [4] it was 90.9% (inactive); in test [5], 94.4% (inactive); in test [6] (setting [9]), 82%; in test [6] (setting [10]) it was 94.4%. In addition, the Her2 level in test [2] is 100% (inactive). Besides, the differential viability (reversal) in test [6] (H69AR cells + 2 uM doxorubicin) was 12.4% (inactive). In addition, the inhibition in test [7] is -3.25% (inactive); in test [8], 1.33% (inactive).
Regarding `COc1ccc(CCNC(=O)c2ccncc2)cc1OC`, the viability in test [1] is 107%; in test [3] it was 107% (inactive); in test [4] it was 96.3% (inactive); in test [5] it was 97.5% (inactive); in test [6] (setting [9]), 85.3%; in test [6] (setting [10]) it was 97.5%. Further, the Her2 level in test [2] was 110% (inactive). The differential viability (reversal) in test [6] (H69AR cells + 2 uM doxorubicin) is 12.2% (inactive). For the same molecule, the inhibition is -6.27% (inactive) in test [7] and -3.71% (inactive) in test [8].
With `O=C(CSc1nc2ccccc2s1)N1CCOCC1`, the viability was 119% in test [1]; 119% (inactive) in test [3]; 83.6% (inactive) in test [4]; 90.4% (inactive) in test [5]; 97.1% in test [6] (setting [9]); 90.4% in test [6] (setting [10]). Further, the Her2 level in test [2] was 106% (inactive). Further, the differential viability (reversal) in test [6] (H69AR cells + 2 uM doxorubicin) is -6.72% (inactive). For the same molecule, the values for the inhibition in test [7] and in test [8] were -2.27% (inactive) and -9.03% (inactive), respectively.
In the case of `CCOC(=O)N1CCC(NC(=O)CSCc2nc(-c3cccc(OC)c3)oc2C)CC1`, the viability in test [1] was 94.5%; in test [3], 94.5% (inactive); in test [4], 97.7% (inactive); in test [5], 106% (inactive); in test [6] (setting [9]), 103%; in test [6] (setting [10]), 106%. Besides, in test [2], the Her2 level is 91% (inactive). In addition, in test [6] (H69AR cells + 2 uM doxorubicin), the differential viability (reversal) was 2.79% (inactive). The inhibition was -2% (inactive) in test [7] and 3.06% (inactive) in test [8].
As to `CCN1CCN(c2ncc(C(=O)N3CCN(c4ccccc4OC)CC3)c3ccccc23)CC1`, the viability is 81% in test [1]; 81% (inactive) in test [3]; 98.8% (inactive) in test [4]; 101% (inactive) in test [5]; 86.7% in test [6] (setting [9]); 101% in test [6] (setting [10]). The Her2 level in test [2] was 87.5% (inactive). In addition, the differential viability (reversal) in test [6] (H69AR cells + 2 uM doxorubicin) was 14.7% (inactive). In addition, the inhibition in test [7] was -5.68% (inactive); in test [8], -1.8% (inactive).
For `COc1ccc(N(C(=O)c2ccco2)S(=O)(=O)c2cc(OC)ccc2OC)cc1`, the viability is 102% in test [1]; 102% (inactive) in test [3]; 81% (inactive) in test [4]; 72.2% (inactive) in test [5]; 97.9% in test [6] (setting [9]); 72.2% in test [6] (setting [10]). For the same molecule, the Her2 level in test [2] is 84.5% (inactive). Also, the differential viability (reversal) in test [6] (H69AR cells + 2 uM doxorubicin) was -25.7% (inactive). Besides, the inhibition is -1.84% (inactive) in test [7] and 4.17% (inactive) in test [8].
On to `Cc1ccc(C(=O)CCC2CCCC2=O)cc1` (stereo not given), for which the viability in test [1] is 90.5%; in test [3], 90.5% (inactive); in test [4], 111% (inactive); in test [5], 89% (inactive); in test [6] (setting [9]), 88.4%; in test [6] (setting [10]) it was 89%. Moreover, the Her2 level in test [2] is 102% (inactive). Moreover, the differential viability (reversal) in test [6] (H69AR cells + 2 uM doxorubicin) was 0.57% (inactive). The inhibition in test [7] was -4.73% (inactive); in test [8] it was -2.67% (inactive).
`NC(=O)c1cccc(S(=O)(=O)N2CCCCC2)c1`: the viability is 99% in test [1]; 99% (inactive) in test [3]; 96.9% (inactive) in test [4]; 106% (inactive) in test [5]; 96.5% in test [6] (setting [9]); 106% in test [6] (setting [10]). In addition, the Her2 level in test [2] was 96% (inactive). In test [6] (H69AR cells + 2 uM doxorubicin), the differential viability (reversal) was 9.71% (inactive). Also, the inhibition is -7.84% (inactive) in test [7] and 2.62% (inactive) in test [8].
